Data set [1] has as its system Rattus norvegicus. Description: Antilipolytic activity in Sprague-Dawley rat at 10 mg/kg, po. The class given is ADME, organism-based. Further details: dose 10 mg/kg, route oral. As to conditions: in vivo. The method in brief: (§1)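 Male Sprague-Dawley rats, 12 weeks old, fasted overnight; single 10 mg/kg p.o. dose (n = 4 per group; vehicle n = 8). Orbital plexus blood under isoflurane taken at baseline (0.5 h predose) and 1, 3 and 5 h postdose into EDTA tubes with 0.1% NaF. Plasma glycerol measured on an automated analyzer as the antilipolytic endpoint.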

The target in a further data set is T1, Cytochrome P450 1A2 (Homo sapiens, UniProt P05177).
T1 sequence (P05177 whole entry): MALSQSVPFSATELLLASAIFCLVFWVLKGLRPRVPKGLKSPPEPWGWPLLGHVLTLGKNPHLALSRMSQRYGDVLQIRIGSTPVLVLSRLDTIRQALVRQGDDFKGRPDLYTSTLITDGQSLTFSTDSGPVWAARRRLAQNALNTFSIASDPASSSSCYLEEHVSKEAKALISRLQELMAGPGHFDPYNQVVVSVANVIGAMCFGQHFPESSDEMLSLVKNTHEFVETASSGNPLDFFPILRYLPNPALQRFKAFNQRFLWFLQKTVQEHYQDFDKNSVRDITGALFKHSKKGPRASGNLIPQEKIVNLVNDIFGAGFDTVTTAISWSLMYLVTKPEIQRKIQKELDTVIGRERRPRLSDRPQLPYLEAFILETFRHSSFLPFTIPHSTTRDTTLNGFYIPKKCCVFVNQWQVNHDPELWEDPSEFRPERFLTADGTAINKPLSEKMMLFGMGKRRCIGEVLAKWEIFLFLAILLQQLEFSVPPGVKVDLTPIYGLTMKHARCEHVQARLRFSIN
Description: Inhibition of CYP1A2 in human liver microsome. The class given is ADME. As to conditions: microsomes. The method in brief: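 Pooled human liver microsomes (0.1 mg, ≥15 donors) incubated 10 min at 37 °C with 1 mM NADPH and test compound at 20 µM, in triplicate. Substrates at Km: CYP1A2, 14C-phenacetin 40 µM; CYP2D6, 14C-dextromethorphan 3 µM. Conversion read by charcoal extraction then scintillation counting of the supernatant.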
(Liver microsomes are vesicles of endoplasmic reticulum, rich in cytochrome P450 enzymes.)

A further data set addresses T2, Hormone-sensitive lipase (Homo sapiens, UniProt Q05469).
T2 sequence (Q05469 whole entry): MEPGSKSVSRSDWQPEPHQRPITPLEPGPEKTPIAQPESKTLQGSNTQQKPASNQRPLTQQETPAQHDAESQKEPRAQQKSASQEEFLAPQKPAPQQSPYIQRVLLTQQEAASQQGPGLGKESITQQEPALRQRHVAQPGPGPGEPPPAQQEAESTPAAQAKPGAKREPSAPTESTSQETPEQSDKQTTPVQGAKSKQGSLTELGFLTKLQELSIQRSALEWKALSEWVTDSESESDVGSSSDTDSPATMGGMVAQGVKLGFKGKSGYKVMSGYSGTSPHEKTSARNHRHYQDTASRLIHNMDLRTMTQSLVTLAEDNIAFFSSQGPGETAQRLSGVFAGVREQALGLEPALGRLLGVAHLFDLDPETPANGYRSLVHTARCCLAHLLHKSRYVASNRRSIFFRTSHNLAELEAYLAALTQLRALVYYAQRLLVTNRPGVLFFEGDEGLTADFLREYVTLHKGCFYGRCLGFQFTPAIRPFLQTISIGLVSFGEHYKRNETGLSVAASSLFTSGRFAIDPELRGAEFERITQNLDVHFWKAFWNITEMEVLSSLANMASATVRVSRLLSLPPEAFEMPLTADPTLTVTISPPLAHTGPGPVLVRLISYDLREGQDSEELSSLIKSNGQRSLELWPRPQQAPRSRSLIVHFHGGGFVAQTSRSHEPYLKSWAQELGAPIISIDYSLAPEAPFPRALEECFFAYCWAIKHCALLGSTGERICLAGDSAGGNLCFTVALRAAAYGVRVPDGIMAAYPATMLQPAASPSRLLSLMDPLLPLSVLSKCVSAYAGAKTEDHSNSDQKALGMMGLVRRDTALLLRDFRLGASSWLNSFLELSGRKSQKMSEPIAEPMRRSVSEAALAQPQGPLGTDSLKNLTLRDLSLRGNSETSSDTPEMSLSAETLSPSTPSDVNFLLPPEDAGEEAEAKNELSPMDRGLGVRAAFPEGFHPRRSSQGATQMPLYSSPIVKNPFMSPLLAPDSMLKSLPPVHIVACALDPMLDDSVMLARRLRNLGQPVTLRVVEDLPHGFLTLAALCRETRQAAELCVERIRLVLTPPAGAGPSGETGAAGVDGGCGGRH
As to the kind of experiment: Inhibition of recombinant human hormone-sensitive lipase.

The species named for data set [2] is Homo sapiens. Description: Inhibition of butyrylcholine lipase.
Data set [3] relates to Rattus norvegicus. Description: Reduction of glycerol in Sprague-Dawley rat at 10 mg/kg, po. Set-up: dose 10 mg/kg, route oral; scale not given: the % may be the effect or the level left. The following applies: in vivo. It is filed as ADME, organism-based. The method in brief: as §1
Data set [4] in a line: Drug level in Sprague-Dawley rat at 10 mg/kg, po after 1 hr. Set-up: dose 10 mg/kg, route oral. It is filed as ADME, organism-based. As to conditions: in vivo, read-out: Drug uptake. The method in brief: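 Overnight-fasted male Sprague-Dawley rats received 10 mg/kg p.o. (n = 4). Plasma from orbital blood was collected into EDTA/NaF tubes, stored at -80 °C, and drug measured by turbulent-flow chromatography–MS/MS against plasma calibration curves (10-3000 ng/mL).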

A further data set addresses Cholinesterase (Homo sapiens, UniProt P06276). Description: Inhibition of butyrylcholine esterase.
In a further data set the target is Cytochrome P450 2C9 (Homo sapiens, UniProt P11712). Description: Inhibition of CYP2C9 in human liver microsome. The class given is ADME. As to conditions: microsomes.
Cytochrome P450 2C9, sequence (P11712 whole entry): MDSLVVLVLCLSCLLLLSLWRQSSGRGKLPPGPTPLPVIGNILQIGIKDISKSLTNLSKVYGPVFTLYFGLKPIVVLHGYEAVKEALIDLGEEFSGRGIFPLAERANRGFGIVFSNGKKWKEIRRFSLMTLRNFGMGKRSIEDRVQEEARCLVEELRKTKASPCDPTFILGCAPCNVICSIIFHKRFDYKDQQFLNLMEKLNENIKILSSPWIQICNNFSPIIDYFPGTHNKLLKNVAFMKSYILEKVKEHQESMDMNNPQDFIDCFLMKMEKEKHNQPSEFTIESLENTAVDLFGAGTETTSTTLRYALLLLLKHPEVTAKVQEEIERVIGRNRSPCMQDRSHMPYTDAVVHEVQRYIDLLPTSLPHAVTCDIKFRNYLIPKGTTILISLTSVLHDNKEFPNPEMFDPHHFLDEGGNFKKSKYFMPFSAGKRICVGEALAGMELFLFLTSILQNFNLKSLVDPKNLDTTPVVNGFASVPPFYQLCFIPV
In data set [5] the target is T3, Hepatic triacylglycerol lipase (Homo sapiens) (UniProt P11150).
T3 sequence (whole entry): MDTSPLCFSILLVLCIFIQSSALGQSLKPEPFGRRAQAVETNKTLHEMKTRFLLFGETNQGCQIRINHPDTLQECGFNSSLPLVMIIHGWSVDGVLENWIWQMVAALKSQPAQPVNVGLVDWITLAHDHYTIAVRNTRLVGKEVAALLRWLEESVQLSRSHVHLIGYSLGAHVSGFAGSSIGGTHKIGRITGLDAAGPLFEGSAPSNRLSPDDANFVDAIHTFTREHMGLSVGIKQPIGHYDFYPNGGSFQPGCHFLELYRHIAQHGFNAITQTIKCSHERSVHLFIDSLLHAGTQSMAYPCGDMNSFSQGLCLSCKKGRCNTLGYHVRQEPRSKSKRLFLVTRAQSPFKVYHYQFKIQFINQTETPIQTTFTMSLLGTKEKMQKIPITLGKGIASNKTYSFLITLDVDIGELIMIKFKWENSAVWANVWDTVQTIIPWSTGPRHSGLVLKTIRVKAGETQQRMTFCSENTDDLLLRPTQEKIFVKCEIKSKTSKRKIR
As to the kind of experiment: Inhibition of hepatic lipase. A digest of the protocol: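 Lipase inhibition (pancreatic, bovine lipoprotein, human hepatic) used a fluorochrome (NBD)-labelled triacylglyceride substrate. Inhibitor at six concentrations, 5-fold dilutions from a maximum of 100 µM, each point the mean of two measurements. IC50 from sigmoidal variable-slope nonlinear regression.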

Data set [6] is filed under the species Homo sapiens. As to the kind of experiment: Inhibition of acetylcholine lipase.

The source made the active and inactive calls. The rule behind the calls is not given here.

Cholinesterase, sequence (P06276 whole entry): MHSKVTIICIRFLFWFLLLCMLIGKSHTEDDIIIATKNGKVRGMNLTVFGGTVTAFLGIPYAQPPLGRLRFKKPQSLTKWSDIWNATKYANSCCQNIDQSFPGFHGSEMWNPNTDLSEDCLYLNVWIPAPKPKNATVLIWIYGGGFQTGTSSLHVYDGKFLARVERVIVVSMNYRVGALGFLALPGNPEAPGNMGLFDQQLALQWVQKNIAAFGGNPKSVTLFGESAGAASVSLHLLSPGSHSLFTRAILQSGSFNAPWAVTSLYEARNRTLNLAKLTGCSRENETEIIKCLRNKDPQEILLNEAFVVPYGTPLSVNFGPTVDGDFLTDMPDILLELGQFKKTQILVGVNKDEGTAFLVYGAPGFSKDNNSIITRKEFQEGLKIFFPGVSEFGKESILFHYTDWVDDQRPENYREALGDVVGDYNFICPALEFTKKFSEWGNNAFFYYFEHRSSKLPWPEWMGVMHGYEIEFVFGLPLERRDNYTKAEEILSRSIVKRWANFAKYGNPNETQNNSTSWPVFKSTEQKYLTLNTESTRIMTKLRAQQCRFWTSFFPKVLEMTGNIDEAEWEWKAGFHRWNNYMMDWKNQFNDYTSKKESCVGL

Turning to `O=C(Oc1ccc(Oc2ccc(C(F)(F)F)cn2)cc1)N1CCC(O)CC1`, the Activity entry with Rattus norvegicus [1] is listed as “Active”; at Cytochrome P450 1A2, “Not Active”; in the data set with Rattus norvegicus [3], 42%; at Cytochrome P450 2C9, “Not Active”. The IC50 at Hormone-sensitive lipase is 500 nM; at Cholinesterase it was above 50000 nM. Also, the outcome (in the data set filed under Homo sapiens [2]; in [5]; in the data set listed under Homo sapiens [6]) was inactive. Also, in [4], the concentration at 1 h is 3200 ng/mL.

Regarding `O=C(Oc1ccc(Oc2ccc(C(F)(F)F)cn2)cc1)N1CCC(CO)CC1`, the Activity entry with Rattus norvegicus [1] was “Active”; on Cytochrome P450 1A2 it was “Not Active”; with Rattus norvegicus [3], 59%; at Cytochrome P450 2C9 it was “Not Active”. Moreover, the IC50 at Hormone-sensitive lipase was 110 nM; at Cholinesterase it was above 50000 nM. For the same compound, the outcome (in the data set filed under Homo sapiens [2]; in data set [5]; in the data set filed under Homo sapiens [6]) was inactive. For the same compound, the concentration at 1 h in data set [4] stood at 379 ng/mL.

One may read the IC50 as the concentration that gives 50% inhibition.

The values above are taken from ChEMBL document CHEMBL1137574, “Synthesis and structure-activity relationship for a novel class of potent and selective carbamate-based inhibitors of hormone selective lipase with acute in vivo antilipolytic effects” (J Med Chem, 2007).
